CHRM4 agonist: human M4 muscarinic receptor agonists, primary screen, CHO-K1 cells, Fluo-8 calcium fluorescence; Muscarinic acetylcholine receptor M4 (Homo sapiens), P08173; CHO-K1 hM4/Gqi5; vehicle 0%, full acetylcholine response 100%; activation, % at 3 µM; 0.14% of 360,000 active; AID 624127, 2012;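 active = activation above the run mean over all test wells plus 3 SD, cut at about 32% in these data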;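 note: peak over basal fluorescence ratio per well then scaled between controls; 0% = DMSO wells and 100% = acetylcholine at EC100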
M5 antag: human M5 muscarinic receptor antagonists, primary screen, CHO cells, Fluo-8 calcium fluorescence; CHO-hM5 cells, ACh EC80; 0.59% of 360,000 active; inhibition, % at 3 µM; AID 624040, 2012; Muscarinic acetylcholine receptor M5 (Homo sapiens), P08912;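 active = inhibition above a per-plate cutoff, the mean of that plate's test compounds plus 3 SD, cut at about 27% in these data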;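 note: 0% = acetylcholine EC80 with DMSO and 100% = DMSO without agonist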
Target sequence (P08912 whole entry, looked up): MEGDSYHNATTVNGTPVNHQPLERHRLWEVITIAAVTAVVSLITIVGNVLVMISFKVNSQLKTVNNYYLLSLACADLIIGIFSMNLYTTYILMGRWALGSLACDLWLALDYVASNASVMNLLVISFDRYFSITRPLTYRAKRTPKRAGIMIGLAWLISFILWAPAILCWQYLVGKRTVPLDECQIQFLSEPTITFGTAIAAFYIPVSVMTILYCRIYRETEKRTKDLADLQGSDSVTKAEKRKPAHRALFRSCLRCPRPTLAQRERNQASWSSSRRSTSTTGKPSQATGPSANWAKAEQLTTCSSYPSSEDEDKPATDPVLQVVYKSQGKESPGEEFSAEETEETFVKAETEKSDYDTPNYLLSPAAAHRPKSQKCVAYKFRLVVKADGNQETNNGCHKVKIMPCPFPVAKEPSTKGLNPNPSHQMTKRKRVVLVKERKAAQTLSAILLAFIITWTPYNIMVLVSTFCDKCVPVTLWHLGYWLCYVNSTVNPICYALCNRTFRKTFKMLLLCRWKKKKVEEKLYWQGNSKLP
CHRM4 PAM: human M4 muscarinic receptor positive allosteric modulators, primary screen, CHO-K1 cells, Fluo-8 calcium fluorescence. Muscarinic acetylcholine receptor M4 (Homo sapiens), P08173. 0.4% of 360,000 active. activation, % at 3 µM. CHO-K1 hM4/Gqi5, ACh EC20; 0% = ACh EC20, 100% = maximal ACh;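 active = activation above its plate's cutoff, the mean activation of sample wells plus 3 SD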
CHRM5 PAM: human M5 muscarinic receptor positive allosteric modulators, primary screen, CHO-K1 cells, Fluo-8 calcium fluorescence. activation, % at 3 µM. CHO-K1 hM5, ACh EC20 PAM; 0% = ACh EC20, 100% = ACh EC100. 0.3% of 360,000 active;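 active = activation above the run cutoff, the mean activation of all test compounds plus 3 SD, cut at about 18% in these data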
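Probe or stimulus: acetylcholine, EC20 level; Assay system: human M5 receptor in CHO-K1 cells; Schedule: compound preincubation 140 s before EC20 acetylcholine addition; Technique: intracellular calcium via Fluo-8 fluorescence; Dosing: single-point, 3 µM nominal; Read-out basis: percent activation from peak-over-basal fluorescence ratio, scaled EC20-to-EC100 acetylcholine; Repeats: one well per compound, no replicates.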
M4 antag: human M4 muscarinic receptor antagonists, primary screen, CHO cells, Fluo-8 calcium fluorescence | inhibition, % at 3 µM | Muscarinic acetylcholine receptor M4 (Homo sapiens), P08173 | 0.73% of 360,000 active | AID 624125, 2012 | CHO-hM4 cells, ACh EC80;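 active = inhibition above its plate's cutoff, the mean inhibition of sample wells plus 3 SD, cut at about 27% in these data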;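 note: 0% = acetylcholine EC80 with DMSO and 100% = DMSO without agonist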
CHRM5 agonist: human M5 muscarinic receptor agonists, primary screen, CHO-K1 cells, Fluo-8 calcium fluorescence; AID 624037, 2012; 0.19% of 360,000 active; activation, % at 3 µM; CHO-K1 hM5 cells; 0% DMSO wells, 100% maximal acetylcholine response; Muscarinic acetylcholine receptor M5 (Homo sapiens), P08912;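 active = activation above the run's mean over test compounds plus 3 SD, cut at about 23% in these data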;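 note: signal is peak over basal fluorescence ratio across the kinetic read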
* = called active by the depositor. Shown are actives, neighbours in structure and some others; about 1.8% of the full set was active somewhere.

SMILES | CHRM4 agonist | M5 antag | CHRM4 PAM | CHRM5 PAM | M4 antag | CHRM5 agonist
CCCCNc1c(-c2ccc(SC(C)CC)c(OC)c2)nc2ccc(Cl)cn12 (configuration not stated) | 1.9 | 12.2 | -12.5 | -21.4 | 34.6* | -4.9
O=C(CC1C=Cc2ccccc2N1C(=O)c1ccccc1)c1ccccc1 (configuration not stated) | 9.2 | 1.7 | -4.5 | -7.7 | -3.2 | -0.4
COc1ccc(CCNC(=O)c2cc(-c3ccccn3)nc3ccccc23)cc1 | 13.6 | 5.3 | -7.5 | -8.9 | 11.4 | 5.8
COc1ccc(NC(=O)COC(=O)c2ccc(-n3cnnn3)cc2)cc1Cl | 2.4 | -0.5 | -1.7 | -5.0 | 5.0 | -3.0
CCN(C[C@H]1N[C@@](Cc2ccccc2)(C(=O)OC)[C@H]2C(=O)N(C)C(=O)[C@@H]12)C(=O)COC | 0.1 | -3.2 | 0.5 | 1.5 | -4.9 | -0.8
CC1(C(=O)NCc2ccccc2)CN(S(C)(=O)=O)CC(=O)N1Cc1cccc(F)c1 (configuration not stated) | 5.7 | 5.6 | 23.9* | -0.9 | -6.4 | 1.8
COc1ccc(CCN2CC(C(=O)NCc3cn(C)nc3C)CCC2=O)cc1 (configuration not stated) | 0.2 | -3.3 | -2.3 | 2.0 | 0.9 | 0.8
COCCn1c(SCC(=O)Nc2cc(C)on2)nc2c(c1=O)SC(C)C2 (configuration not stated) | 1.0 | 1.7 | 4.2 | 9.1 | 5.1 | -1.8
CCOc1ccc(Oc2ccccc2NC(=O)C2=COCCO2)cc1 | -1.2 | 9.6 | -3.8 | -2.8 | 2.0 | -3.8
CS(=O)(=O)Nc1cccc(-c2cn3c(n2)SCC3)c1 | 0.1 | 31.3* | 7.5 | -4.9 | -7.6 | -7.3
COCCCNC(=O)/C=C/[C@H]1O[C@@H](n2cnc3c(NC(=O)c4ccccc4)ncnc32)[C@H](O)[C@@H]1O | 1.1 | -3.4 | 22.8* | -0.3 | -8.6 | 1.4
CC1=Nn2c(nnc2C2CCCCC2)SC1 | 0.5 | -2.0 | 31.1* | 10.2 | 9.6 | 3.4
Cc1cccc(CC(=O)NCCN2CCCCC2)c1 | 0.8 | -17.4 | 0.1 | 2.4 | -2.0 | -10.0
Cc1sc2ncnc(NCC(O)c3ccc([N+](=O)[O-])cc3)c2c1C (configuration not stated) | 20.4 | 36.4* | -9.3 | -13.7 | 12.8 | 4.9
CN1C[C@@H]2C(c3ccccc3)C3(c4ccccc4)CC2(C3)[C@H]1c1ccccc1 (some centres not stated) | 0.7 | 15.6 | -18.3 | -41.1 | 45.3* | -7.8
CCOC(=O)C1=CN(Cc2ccco2)S(=O)(=O)N(CC)C1c1ccccc1 (configuration not stated) | -1.9 | 9.4 | 7.6 | -4.4 | -20.4 | -0.9
CCOC(=O)c1ccc(NC(=S)NCCc2ccccc2F)cc1 | 26.8 | 29.9* | -25.1 | -33.9 | 28.6* | 2.8
O=S(=O)(c1ccc(Cl)cc1)N1CCN(CCc2ccncc2)CC1 | 1.4 | 17.4 | -5.2 | -4.5 | 2.9 | -1.0
CN1C=CC=C/C1=C1\SC(=S)N(c2ccccc2)C1=O | 1.1 | -1.2 | 17.1* | -2.0 | -5.3 | -5.4
O=c1[nH]c2ccccc2nc1/C=C(\O)c1cccs1 | 11.6 | 14.1 | -6.6 | -16.0 | 6.4 | 31.4*
CC(C)n1nnnc1SCC(=O)N1CCOCC1 | -0.3 | -2.6 | 8.2 | 4.9 | 28.1* | -2.3
Cc1cccc(CSc2nncc(=O)[nH]2)c1 | 1.3 | -5.3 | 14.8* | -4.5 | -14.5 | 1.0
CCC(C)Sc1cc(-c2nc3cc(C)ccn3c2NC2CCCCC2)ccc1OC (configuration not stated) | 6.7 | 18.6 | -9.7 | -12.4 | 9.6 | -4.5
Nc1nc2ncccc2cc1C(=O)NC1CCCCC1 | 1.1 | 4.7 | 0.7 | 1.4 | -2.7 | 1.4

Source: PubChem BioAssay (The Scripps Research Institute Molecular Screening Center)
